Data from PMC4306527 (Journal of medicinal chemistry, 2014).
Where “and” joins values, the source holds several entries; their conditions need not be identical. Equal entries are not always repeated.

Key:
[1] = biological target: rCB1 receptor (rat brain membranes) (Rattus norvegicus, UniProt P20272); test: Radioligand competition binding, rat brain CB1, [3H]CP-55,940
rats [2] = test: Hypothermia testing in rats; type: in vivo, rat
Procedure, shortened: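 Female Sprague–Dawley rats (250–350 g, n = 6/group), reused with ≥5 days between sessions. Test compound was dissolved in 20% ethanol/20% alkamuls/60% saline, then diluted with saline. Temperature was taken by a thermistor probe at 6 cm depth in minimally restrained, isolated rats. Two baselines 15 min apart; injected after the second; read every 30 min to 3 h, then hourly to 6 h. ED50 = dose lowering temperature 3 °C.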

male CD-1 mice = test: Tail-flick withdrawal; type: in vivo, mouse; conditions: 0.3 and 1.0 mg/kg ip, descending phase 180 and 360 min
hCB2 receptor = hCB2 receptor (Homo sapiens, UniProt P34972); test: Radioligand competition binding, human CB2 in HEK293 membranes, [3H]CP-55,940
mCB2 receptor = mCB2 receptor (Mus musculus, UniProt P47936); test: Radioligand competition binding, mouse CB2 in HEK293 membranes, [3H]CP-55,940
rats [3] = conditions: sc, data published previously; cited from earlier work
mouse plasma esterases = test: In vitro plasma stability toward mouse plasma esterases; type: in vitro ADME; conditions: 200 μM in mouse plasma, 37 °C; Stable = no observable hydrolysis within 5 h
Procedure, shortened: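 Test compound at 200 μM in mouse plasma, incubated at 37 °C with 100 rpm shaking. Samples taken at various time points were diluted 1:4 in acetonitrile and centrifuged to remove protein. Supernatant was analysed by HPLC on a C18 column. Half-life came from an exponential decay fit.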

mCB2 receptor, sequence (P47936 whole entry): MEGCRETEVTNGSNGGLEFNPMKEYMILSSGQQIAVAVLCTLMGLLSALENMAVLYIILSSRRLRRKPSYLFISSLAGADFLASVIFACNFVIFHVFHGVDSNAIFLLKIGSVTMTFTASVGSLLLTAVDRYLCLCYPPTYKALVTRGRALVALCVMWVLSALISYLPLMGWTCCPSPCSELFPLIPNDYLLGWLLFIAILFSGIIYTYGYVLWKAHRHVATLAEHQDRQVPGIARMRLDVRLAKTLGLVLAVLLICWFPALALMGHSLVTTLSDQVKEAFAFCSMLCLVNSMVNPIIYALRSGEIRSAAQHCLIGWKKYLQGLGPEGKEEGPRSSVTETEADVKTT
hCB2 receptor, sequence (P34972 whole entry): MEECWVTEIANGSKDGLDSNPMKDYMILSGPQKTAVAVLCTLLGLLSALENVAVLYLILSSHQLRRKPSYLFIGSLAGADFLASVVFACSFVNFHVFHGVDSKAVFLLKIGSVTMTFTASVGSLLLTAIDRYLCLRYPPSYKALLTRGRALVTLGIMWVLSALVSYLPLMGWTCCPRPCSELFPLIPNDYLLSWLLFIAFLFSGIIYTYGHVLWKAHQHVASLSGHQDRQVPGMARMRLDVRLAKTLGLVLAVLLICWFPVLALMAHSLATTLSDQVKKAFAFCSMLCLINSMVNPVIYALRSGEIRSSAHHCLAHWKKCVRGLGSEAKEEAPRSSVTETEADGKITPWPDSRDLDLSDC
rCB1 receptor (rat brain membranes), sequence (P20272 whole entry): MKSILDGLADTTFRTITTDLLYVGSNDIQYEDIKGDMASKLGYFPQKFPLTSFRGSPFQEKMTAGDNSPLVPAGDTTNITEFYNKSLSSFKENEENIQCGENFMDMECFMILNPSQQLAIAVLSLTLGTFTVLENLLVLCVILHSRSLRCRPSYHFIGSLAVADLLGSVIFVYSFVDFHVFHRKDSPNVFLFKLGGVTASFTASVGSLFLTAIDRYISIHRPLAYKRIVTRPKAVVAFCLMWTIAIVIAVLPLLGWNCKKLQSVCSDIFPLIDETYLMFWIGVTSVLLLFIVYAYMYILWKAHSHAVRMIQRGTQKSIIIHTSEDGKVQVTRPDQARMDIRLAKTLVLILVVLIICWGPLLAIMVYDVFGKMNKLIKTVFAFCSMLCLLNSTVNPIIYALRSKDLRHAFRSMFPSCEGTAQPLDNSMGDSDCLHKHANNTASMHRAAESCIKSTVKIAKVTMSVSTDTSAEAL

CC1=CC[C@@H]2[C@@H](C1)c1c(O)cc(C(C)(C)C(=O)OCCCCn3ccnc3)cc1OC2(C)C [Compound 9d, 2-[(6aR,10aR)-6a,7,10,10a-Tetrahydro-1-hydroxy-6,6,9-trimethyl-6H-dibenzo[b,d]pyran-3-yl]-2-methyl-propanoic Acid 4-(1H-Imidazol-1-yl)butyl Ester]
fold reduction of CB1 affinity relative to 10b [1]: ~ 8 fold

CC1=CC[C@@H]2[C@@H](C1)c1c(O)cc(C(C)(C)C(=O)OCCCC#N)cc1OC2(C)C [Compound 10a, 2-[(6aR,10aR)-6a,7,10,10a-Tetrahydro-1-hydroxy-6,6,9-trimethyl-6H-dibenzo[b,d]pyran-3-yl]-2-methyl-propanoic Acid 3-Cyano-propyl Ester]
reduction of body temperature (rats [2]; 0.1 mg/kg sc, from average baseline of 37.8 ± 0.1 °C): 4.5 ± 0.5 °C
fold more potent than (−)-Δ^8-THC-DMH and/or 2b (rats [2]; hypothermia): 8–10 fold and 10 fold
offset of the analgesia effect compared to 2b (male CD-1 mice): significantly faster

CCOC(=O)C(C)(C)c1cc(O)c2c(c1)OC(C)(C)[C@@H]1CC=C(C)C[C@@H]21 [Compound 8b, 2-[(6aR,10aR)-6a,7,10,10a-Tetrahydro-1-hydroxy-6,6,9-trimethyl-6H-dibenzo[b,d]pyran-3-yl]-2-methyl-propanoic Acid Ethyl Ester]
fold higher binding affinity for hCB2 compared to (−)-Δ^8-THC (hCB2 receptor): 24 fold
fold higher binding affinity for mCB2 compared to (−)-Δ^8-THC (mCB2 receptor): 78 fold

CCCCCCC(C)(C)c1cc(O)c2c(c1)OC(C)(C)[C@@H]1CC=C(C)C[C@@H]21 [(−)-Δ^8-THC-DMH, (−)-Δ^8-THC-dimethylheptyl]
ED50 (dose required to reduce temperature by 3 °C) (rats [3]): 0.29 mg/kg

CCCCCNC(=O)C(C)(C)c1cc(O)c2c(c1)OC(C)(C)[C@@H]1CC=C(C)C[C@@H]21 [Compound 18, 2-[(6aR,10aR)-6a,7,10,10a-Tetrahydro-1-hydroxy-6,6,9-trimethyl-6H-dibenzo[b,d]pyran-3-yl]-2-methyl-N-pentylpropanamide]
mouse plasma t1/2 (mouse plasma esterases): Stable ^e
